Assay results: ChEMBL document CHEMBL3102786, “Anilides and quinolones with nitrogen-bearing substituents from benzothiophene and thienothiophene series: synthesis, photochemical synthesis, cytostatic evaluation, 3D-derived QSAR analysis and DNA-binding properties” (Eur J Med Chem, 2014)
Calls of active or inactive are those of the source. No cut-off for these calls is given here.

Experiments:
MCF7 = experiment: Cytotoxicity against human MCF7 cells after 72 hrs by MTT assay; format: functional, cell-based
Procedure, shortened: (§1)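 HCT 116 and H 460 were seeded at 3×10^4 cells/mL and MCF-7 at 5×10^4 cells/mL in DMEM with 10% FBS, 2 mM glutamine and antibiotics, at 37 °C in 5% CO2. Compounds were added after 24 h (DMSO <1%). After 72 h, MTT absorbance was read at 570 nm. Runs were technical quadruplicates with ≥2 biological replicates, and IC50 was obtained by linear interpolation around 50% growth.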

[1] = biological target: T1, DNA topoisomerase 1 (Homo sapiens) (UniProt P11387); experiment: Inhibition of human topoisomerase 1-mediated DNA cleavage assessed as accumulation of nicked DNA at 1 to 50 uM by agarose gel electrophoresis
T1 sequence (whole entry): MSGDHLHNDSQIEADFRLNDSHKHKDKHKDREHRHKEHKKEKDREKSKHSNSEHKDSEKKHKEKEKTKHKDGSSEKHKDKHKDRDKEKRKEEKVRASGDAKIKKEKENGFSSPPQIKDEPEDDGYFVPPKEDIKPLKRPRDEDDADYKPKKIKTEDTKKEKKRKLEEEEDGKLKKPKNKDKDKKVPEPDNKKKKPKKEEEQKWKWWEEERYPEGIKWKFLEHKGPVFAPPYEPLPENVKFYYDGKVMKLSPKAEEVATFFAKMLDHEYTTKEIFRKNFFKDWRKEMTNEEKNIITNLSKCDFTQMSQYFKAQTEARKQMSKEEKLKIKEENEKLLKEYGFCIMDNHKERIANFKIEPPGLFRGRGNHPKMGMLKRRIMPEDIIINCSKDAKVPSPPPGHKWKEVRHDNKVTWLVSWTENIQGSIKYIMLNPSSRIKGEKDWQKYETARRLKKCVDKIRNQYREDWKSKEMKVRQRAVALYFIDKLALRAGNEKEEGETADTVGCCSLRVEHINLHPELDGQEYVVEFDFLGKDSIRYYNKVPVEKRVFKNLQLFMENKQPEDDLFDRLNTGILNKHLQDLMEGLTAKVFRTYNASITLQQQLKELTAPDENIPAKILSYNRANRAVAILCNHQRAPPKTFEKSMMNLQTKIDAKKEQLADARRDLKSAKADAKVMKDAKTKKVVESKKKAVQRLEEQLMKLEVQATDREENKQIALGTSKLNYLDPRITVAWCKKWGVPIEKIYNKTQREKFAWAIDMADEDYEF
Procedure, shortened: (§2)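 Supercoiled pUC19 plasmid was incubated with or without compound across the stated µM range, then relaxed with human topoisomerase I. Reactions were stopped with SDS and proteinase K. Samples were run on a 1% agarose gel in TBE for 2 h at 120 V and post-stained with ethidium bromide. Supercoiled, relaxed and nicked bands were scored under UV.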

Nucleic Acid [2] = experiment: Binding affinity to Escherichia coli supercoiled pUC19 DNA assessed as intercalation at 20 to 50 uM by agarose gel electrophoresis in presence of human DNA topoisomerase 1; format: nucleic-acid assay; procedure, shortened: as §2
[3] = biological target: DNA topoisomerase 2-alpha (Homo sapiens) (UniProt P11388); experiment: Inhibition of DNA topoisomerase 2 (unknown origin)-mediated DNA cleavage assessed as linear band at 50 uM by agarose gel electrophoresis
Procedure, shortened: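 Topoisomerase II DNA cleavage assay was run per an earlier method, with etoposide as the Topo II poison positive control. Compounds came from 10 mM DMSO stocks freshly diluted in aqueous buffer.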

DNA [4] = experiment: Binding affinity to calf thymus DNA assessed as change in melting temperature at 1 drug/DNA ratio by spectrophotometry; format: nucleic-acid assay; conditions: Bos taurus
Procedure, shortened: (§3)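 CT-DNA (20 µM) was dialyzed and incubated alone or with compound at drug/base-pair ratio R 0.25–1 in BPE buffer (6 mM Na2HPO4, 2 mM NaH2PO4, 1 mM EDTA, pH 7.1). A260 was read every min from 20–100 °C at 1 °C/min against a compound-matched reference. Tm was taken from the first-derivative midpoint, and ΔTm = Tm(drug+DNA) − Tm(DNA alone).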

[5] = Cytotoxicity against human H460 cells after 72 hrs by MTT assay; format: functional, cell-based, NCI-H460; procedure, shortened: as §1
HCT-116 = experiment: Cytotoxicity against human HCT116 cells after 72 hrs by MTT assay; format: functional, cell-based; procedure, shortened: as §1
DNA [6] = experiment: Binding affinity to calf thymus DNA assessed as change in melting temperature at 0.5 drug/DNA ratio by spectrophotometry; format: nucleic-acid assay; conditions: Bos taurus; procedure, shortened: as §3
DNA [7] = experiment: Binding affinity to calf thymus DNA assessed as change in melting temperature at 0.25 drug/DNA ratio by spectrophotometry; format: nucleic-acid assay; conditions: Bos taurus; procedure, shortened: as §3
DNA [8] = experiment: Binding affinity to calf thymus DNA assessed as hypochromic effect at 20 uM by UV-Visible spectroscopy relative to control; format: nucleic-acid assay; conditions: Bos taurus
Procedure, shortened: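 Compound (20 µM) in BPE buffer pH 7.1 was titrated with CT-DNA, 10–100 µM in 10 µM steps and then to 200 µM in 20 µM steps (base pairs). Spectra were recorded from 230–530 nm in a 10 mm quartz cuvette, referenced against a cuvette holding the same DNA concentration.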

[9] = Binding affinity to DNA (unknown origin) assessed as inhibition of DNase1-mediated cleavage at 2 to 5 uM by DNase1 footprinting assay
Procedure, shortened: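 DNase I footprinting run essentially per an earlier protocol. Gels were exposed to a storage screen at room temperature and then scanned. Compounds were made as 10 mM DMSO stocks and freshly diluted into aqueous buffer.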

Nucleic Acid [10] = experiment: Binding affinity to Escherichia coli supercoiled pUC19 DNA assessed as intercalation at 0.2 to 5 uM by agarose gel electrophoresis in presence of human DNA topoisomerase 1; format: nucleic-acid assay; procedure, shortened: as §2
DNA [11] = experiment: Binding affinity to calf thymus DNA at 50 uM by circular dichroism spectra analysis; format: nucleic-acid assay; conditions: Bos taurus
Procedure, shortened: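 Drug (50 µM) was incubated in BPE buffer with or without CT-DNA at 0.1–100 µM. CD spectra were recorded from 480 to 230 nm in a 10 mm quartz cell at 20 °C under Peltier control.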

Nucleic Acid [12] = experiment: Binding affinity to Escherichia coli supercoiled pUC19 DNA assessed as intercalation at 1 to 50 uM by agarose gel electrophoresis in presence of human DNA topoisomerase 1; format: nucleic-acid assay; procedure, shortened: as §2
[13] = biological target: DNA topoisomerase 2-alpha (Homo sapiens) (UniProt P11388); conditions: 20 to 50 uM

Sequence of DNA topoisomerase 2-alpha (Homo sapiens) (P11388 whole entry): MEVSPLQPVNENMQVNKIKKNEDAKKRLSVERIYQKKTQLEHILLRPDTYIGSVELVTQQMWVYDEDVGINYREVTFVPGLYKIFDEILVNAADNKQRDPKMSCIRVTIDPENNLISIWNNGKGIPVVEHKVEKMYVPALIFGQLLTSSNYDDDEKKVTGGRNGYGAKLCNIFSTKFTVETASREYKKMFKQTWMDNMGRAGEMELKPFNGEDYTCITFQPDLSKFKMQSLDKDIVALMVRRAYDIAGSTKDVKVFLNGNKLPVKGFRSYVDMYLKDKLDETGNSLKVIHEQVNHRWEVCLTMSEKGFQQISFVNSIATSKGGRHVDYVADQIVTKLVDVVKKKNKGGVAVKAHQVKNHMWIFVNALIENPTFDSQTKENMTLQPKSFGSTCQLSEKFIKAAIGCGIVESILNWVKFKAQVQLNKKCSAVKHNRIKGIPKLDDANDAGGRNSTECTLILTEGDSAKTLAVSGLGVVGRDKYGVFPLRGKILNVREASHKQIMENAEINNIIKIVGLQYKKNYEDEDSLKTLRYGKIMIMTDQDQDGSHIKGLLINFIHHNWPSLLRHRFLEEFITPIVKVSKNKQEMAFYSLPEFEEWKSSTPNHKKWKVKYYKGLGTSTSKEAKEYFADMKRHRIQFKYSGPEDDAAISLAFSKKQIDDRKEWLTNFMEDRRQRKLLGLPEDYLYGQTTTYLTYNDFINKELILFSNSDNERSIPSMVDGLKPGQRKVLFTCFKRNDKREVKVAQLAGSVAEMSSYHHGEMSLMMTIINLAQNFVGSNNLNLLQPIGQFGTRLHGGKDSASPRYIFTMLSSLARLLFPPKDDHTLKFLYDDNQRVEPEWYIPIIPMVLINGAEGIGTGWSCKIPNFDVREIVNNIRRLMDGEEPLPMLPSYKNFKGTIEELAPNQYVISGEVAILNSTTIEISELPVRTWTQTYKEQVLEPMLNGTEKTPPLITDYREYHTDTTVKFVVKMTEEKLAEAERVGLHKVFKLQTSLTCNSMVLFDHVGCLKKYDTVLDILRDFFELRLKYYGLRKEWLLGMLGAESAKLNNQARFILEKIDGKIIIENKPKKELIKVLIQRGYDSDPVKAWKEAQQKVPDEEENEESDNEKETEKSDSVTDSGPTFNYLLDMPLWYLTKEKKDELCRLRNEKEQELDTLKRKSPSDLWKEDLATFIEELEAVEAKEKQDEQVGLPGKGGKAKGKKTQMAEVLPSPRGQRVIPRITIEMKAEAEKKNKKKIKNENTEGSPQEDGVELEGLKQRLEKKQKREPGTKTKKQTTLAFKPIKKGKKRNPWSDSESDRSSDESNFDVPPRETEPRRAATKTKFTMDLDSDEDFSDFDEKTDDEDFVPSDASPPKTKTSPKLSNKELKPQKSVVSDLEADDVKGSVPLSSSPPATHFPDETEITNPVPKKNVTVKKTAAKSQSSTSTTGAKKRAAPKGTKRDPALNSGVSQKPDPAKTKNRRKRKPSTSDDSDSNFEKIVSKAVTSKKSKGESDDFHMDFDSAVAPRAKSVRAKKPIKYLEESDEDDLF

Row | inhibition [1] | Topo II DNA cleavage inhibition (active/not active) [3] | Activity (DNA [4]) | Activity (DNA [6]) | Activity (DNA [7]) | SMILES | IC50 (MCF7; Homo sapiens, MCF7, 72 h) | IC50 ([5]; Homo sapiens, NCI-H460, 72 h) | IC50 (HCT-116; Homo sapiens, HCT-116, 72 h) | also measured
1 | inactive | inactive | inactive | inactive | inactive | CC(=O)Nc1ccc2[nH]c(=O)c3sc4ccccc4c3c2c1 | 76 µM | > 100 µM | 30 µM | Activity (Nucleic Acid [2]): Active
2 | inactive | inactive | – | – | – | CC(=O)Nc1ccc2c(c1)c1c(sc3ccccc31)c(=O)n2CCCN(C)C | 0.6 µM | 0.3 µM | 0.2 µM | Activity (DNA [8]): 24%; Activity [9]: Active; ΔTm (DNA [4]): 19 °C; Activity (Nucleic Acid [10]): Active; ΔTm (DNA [6]): 12.7 °C; ΔTm (DNA [7]): 10 °C
3 | – | inactive | inactive | inactive | inactive | CN(C)c1ccc(NC(=O)c2sc3ccccc3c2Cl)cc1 | > 100 µM | > 100 µM | > 100 µM | –
4 | inactive | inactive | – | – | – | C[N+](C)(C)c1ccc2[nH]c(=O)c3sc4ccccc4c3c2c1 | 50 µM | > 100 µM | > 100 µM | Activity (DNA [11]): inactive; Activity (DNA [8]): 49%; Activity [9]: Active; ΔTm (DNA [4]): 16.9 °C; Activity (Nucleic Acid [10]): Active; ΔTm (DNA [6]): 12.8 °C; ΔTm (DNA [7]): 10 °C
5 | – | inactive | inactive | inactive | inactive | CC(=O)Nc1ccc(NC(=O)c2sc3ccccc3c2Cl)cc1 | > 100 µM | > 100 µM | > 100 µM | –
6 | inactive | Active | – | – | – | C[N+](C)(C)c1ccc(NC(=O)c2sc3ccccc3c2Cl)cc1 | 17 µM | 20 µM | 17 µM | Activity (Nucleic Acid [2]): Active; Activity (DNA [8]): 23%; ΔTm (DNA [4]): 3 °C; ΔTm (DNA [6]): 1 °C
7 | – | inactive | inactive | inactive | inactive | O=C(Nc1ccc([N+](=O)[O-])cc1)c1sc2ccccc2c1Cl | > 100 µM | 55 µM | ≥ 100 µM | –
8 | inactive | inactive | – | – | – | Cn1c(=O)c2sc3ccccc3c2c2cc([N+](C)(C)C)ccc21 | 10 µM | 18 µM | 5 µM | Activity (DNA [11]): inactive; Activity (DNA [8]): 48%; Activity [9]: Active; ΔTm (DNA [4]): 5.9 °C; Activity (Nucleic Acid [10]): Active; ΔTm (DNA [6]): 2.9 °C
9 | inactive | inactive | inactive | inactive | inactive | Nc1ccc(NC(=O)c2sc3ccccc3c2Cl)cc1 [listing 3 of 3 here] | – | – | – | Activity (Nucleic Acid [12]): inactive

The remaining lines, values behind:

Row | SMILES | inhibition [1] | Topo II DNA cleavage inhibition (active/not active) [3] | Activity (DNA [4]) | Activity (DNA [6]) | Activity (DNA [7]) | IC50 (MCF7; Homo sapiens, MCF7, 72 h) | IC50 ([5]; Homo sapiens, NCI-H460, 72 h) | IC50 (HCT-116; Homo sapiens, HCT-116, 72 h) | also measured
10 | Nc1ccc(NC(=O)c2sc3ccccc3c2Cl)cc1 [listing 1 of 3 here] | – | – | – | – | – | – | – | – | IC50 (MCF7; mcf7): ≥ 100 µM
11 | CC(=O)Nc1ccc(NC(=O)c2sc3sccc3c2Cl)cc1 | – | – | – | – | – | > 100 µM | > 100 µM | ≥ 100 µM | –
12 | Nc1ccc(NC(=O)c2sc3ccccc3c2Cl)cc1 [listing 2 of 3 here] | – | – | – | – | – | – | > 100 µM | ≥ 100 µM | IC50 (MCF7; mcf7): 24 µM
13 | CN(C)c1ccc2c(c1)c1c(sc3ccccc31)c(=O)n2C | inactive | inactive | – | – | – | 16 µM | 13 µM | 5 µM | Activity (Nucleic Acid [2]): Active; Activity (DNA [8]): 46%; ΔTm (DNA [4]): 3 °C; ΔTm (DNA [6]): 0 °C
14 | CN(C)c1ccc2[nH]c(=O)c3sc4ccccc4c3c2c1 | inactive | inactive | inactive | inactive | inactive | 7 µM | 37 µM | 7 µM | Activity (Nucleic Acid [12]): inactive
15 | O=c1[nH]c2ccc([N+](=O)[O-])cc2c2c1sc1ccccc12 | inactive | inactive | – | – | – | 49 µM | 18 µM | 22 µM | Activity (Nucleic Acid [12]): inactive
16 | O=C(Nc1ccc([N+](=O)[O-])cc1)c1sc2sccc2c1Cl | – | – | – | – | – | ≥ 100 µM | > 100 µM | > 100 µM | –
17 | Nc1ccc2[nH]c(=O)c3sc4ccccc4c3c2c1 [listing 1 of 3 here] | inactive | inactive | inactive | inactive | inactive | – | – | – | Activity (Nucleic Acid [2]): Active; Activity (DNA [8]): 58%; ΔTm (DNA [6]): 2 °C
18 | CN(C)c1ccc(NC(=O)c2sc3sccc3c2Cl)cc1 | – | – | – | – | – | > 100 µM | > 100 µM | > 100 µM | –
19 | CC(=O)N(C)c1ccc2c(c1)c1c(sc3ccccc31)c(=O)n2C | – | – | – | – | – | ≥ 100 µM | 40 µM | 14 µM | –
20 | Nc1ccc2[nH]c(=O)c3sc4ccccc4c3c2c1 [listing 2 of 3 here] | – | – | – | – | – | 2 µM | 6 µM | 3 µM | –
21 | Nc1ccc2[nH]c(=O)c3sc4ccccc4c3c2c1 [listing 3 of 3 here] | – | – | – | – | – | – | – | – | IC50 ([5]; nci-h460): 9 µM; IC50 (HCT-116; hct-116): 4 µM
22 | COc1cc([C@@H]2c3cc4c(cc3[C@@H](O[C@@H]3O[C@@H]5CO[C@@H](C)O[C@H]5[C@H](O)[C@H]3O)[C@H]3COC(=O)[C@H]23)OCO4)cc(OC)c1O | – | – | – | – | – | – | – | – | inhibition [13]: Active
